# Source: PubChem BioAssay
# In the library only some 4.3% were active in any assay of this set; here they are far more common.
# FLuc act counter – firefly luciferase counter-screen for stimulation assays | P08659 | ATPlite luciferase biochemical, luminescence, 10 min; 0 = ATP-free wells, 1 = DMSO control | activation factor at 10 µM | 200,000 tested, under 10 active | AID 1027;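 active means luciferase activation factor, scaled between plate controls, of at least 2 with compound at 10 µM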
# Target sequence (P08659 whole entry, looked up): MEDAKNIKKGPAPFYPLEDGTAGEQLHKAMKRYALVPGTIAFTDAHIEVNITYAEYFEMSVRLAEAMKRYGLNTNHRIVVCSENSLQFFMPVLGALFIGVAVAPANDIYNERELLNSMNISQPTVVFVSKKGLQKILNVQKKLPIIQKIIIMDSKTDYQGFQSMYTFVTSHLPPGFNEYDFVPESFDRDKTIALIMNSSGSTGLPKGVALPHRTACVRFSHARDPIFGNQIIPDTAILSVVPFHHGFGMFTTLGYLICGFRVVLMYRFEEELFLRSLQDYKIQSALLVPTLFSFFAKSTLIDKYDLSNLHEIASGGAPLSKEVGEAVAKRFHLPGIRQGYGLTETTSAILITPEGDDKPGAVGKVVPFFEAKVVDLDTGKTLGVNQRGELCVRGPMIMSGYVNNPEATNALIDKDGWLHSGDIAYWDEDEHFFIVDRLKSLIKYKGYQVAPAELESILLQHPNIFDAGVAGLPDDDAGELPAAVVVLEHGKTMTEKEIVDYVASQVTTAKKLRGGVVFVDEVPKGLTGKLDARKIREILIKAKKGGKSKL
#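 test system = cell-free luciferase reagent | medium = PBS as buffer for the ATP substrate | dosing = test compounds dosed from 2 mM stocks in 100% DMSO | incubation = 10 min at ambient temperature | detection = luminescence measurement of luciferase light output | benchmarks = low control with PBS replacing ATP, high control enzyme plus ATP without compound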
# STAT1 act – STAT1 signaling activation | NIH 3T3 STAT1-luciferase reporter, IFN-gamma, luminescence; 100% = IFN-gamma alone, no compound | activation (% of control), % at 5.5 µM | 200,000 tested, 2.6% active;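 active means activation above the screen-wide mean activation plus 3 SD, cut at about 130% in these data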;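 further: raw ratio to IFN-gamma control signal so 100% means no change and 0% no light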
# sdo1 growth – sdo1-depleted yeast growth rescue; AID 817; S. cerevisiae sdo1-depleted JHY4D growth rescue, OD600 30 h; hits give high values; pdr5 snq2 efflux-pump mutant strain; 140,000 tested, 0.21% active; z-score at 10 µM;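 active means z-score above 3 at both the 24 hr and the 30 hr optical density reads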;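 further: z-score against mean and SD of all compound wells on the same plate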
# FLuc inh counter – Photinus pyralis luciferase inhibition counter-screen; P08659; ATPLite firefly luciferase biochemical luminescence, 10 min; inhibition, % at 10 µM; 200,000 tested, 1.5% active;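 active means inhibition above about 50% when tested at 10 µM, limit read from the data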
# NF-kB expr up – compounds increasing NF-kB expression in human neuronal cells. NF-kB reporter expression; hits give high values. fold change at 12.5 µM. 190,000 tested, 1.6% active. AID 1239; in the data active means fold change above about 3.3
# APP 5'UTR act – APP 5'UTR luciferase reporter activation; SH-SY5Y APP 5'UTR luciferase reporter, luminescence; zero percent = DMSO vehicle wells; AID 1276; 190,000 tested, 1% active; activation, % at 2 µM;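 active means activation above a set limit, based on mean plus 3 SD of controls, cut at about 140% in these data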
# The depositor's hits bear a star; / = not tested or not shown.
SMILES,FLuc act counter,STAT1 act,sdo1 growth,FLuc inh counter,NF-kB expr up,APP 5'UTR act
c1cn2cc(CSC3CCCCC3)nc2s1,0.9,133.7*,-0.8,9.4,2.71,98.8
COC(=O)c1ccc(NC(=S)NC2c3ccccc3CC2O)cc1 (configuration not stated),1,99.2,/,-3.8,4.04*,3.9
C/C(=N\Nc1ccc([N+](=O)[O-])cc1)c1ccc2c(c1)OCO2,1,135.8*,/,-1.6,2.39,44.2
O=C(NN=C1CCCCCCC1)c1ccc2ccccc2n1,1,109.8,/,4.8,1.28,16.2
COCCn1c(C)cc(C2=NNC(=Nc3ccc(Cl)cc3Cl)SC2)c1C,1.1,101.7,-0.4,-5.4,1.01,-5.9
CCOC(=O)C(=O)/C(=C\N(C)C)c1onc(-c2c(Cl)cccc2Cl)c1C(=O)OC,1,93.5,-0.2,1.5,1.11,13.1
Nc1nc(-c2cccs2)cs1,1,117.3,-0.21,0.1,1.13,6.1
COc1ccccc1C1=NN(C2=NN=C(N)Cc3ncnn32)C(O)(C(F)(F)F)C1 (configuration not stated),1.1,93.4,/,-5.0,1.07,-4.1
Cc1ccc(OC(=O)c2cccc(S(=O)(=O)N3CCCC3)c2)c(-n2nc3ccccc3n2)c1,1,119.6,-1.04,-2.3,3.54*,113.2
O=C1N=C(N2CCCCC2)SC1=C1CCCCC1,0.9,121.3,-0.31,8.0,2.65,64.0
NC(=O)c1ccsc1NC(=O)CSc1ccccc1F,1,111.4,-0.86,3.5,1.82,50.9
COC(=O)c1c(-c2ccccc2)csc1N1C(=O)Nc2ccccc2N1O,0.3,114.2,/,71.3*,1.78,7.8
O=c1[nH]c(SCc2ccccc2)nc2c1cnn2-c1ccc(F)cc1,1,95.6,/,1.2,1.18,18.3
Cc1ccc2nc(-c3ccccc3)c(-c3ccccc3)nc2c1,1,105.4,/,-4.3,1.12,-10.1
O=C(Nc1ccc(N2CCOCC2)c(Cl)c1)c1c(F)c(F)c(F)c(F)c1F,1,108.2,-0.48,-0.5,0.78,5.7
Cc1ccc(-c2cc(-c3cccc(F)c3)n[nH]2)c(O)c1,0.9,104.2,-1.69,10.3,9.62*,215.4*
COc1ccc(Cl)cc1NC(=S)N1CCN(C(=O)c2ccco2)CC1,1,96.2,2.07,-4.5,0.98,0.8
Cc1cc(NC(=O)CCC(=O)NNC(=O)c2ccc(C(C)(C)C)cc2)no1,0.2,117.0,0.85,77.6*,1.3,8.9
CCC(C)NC(=O)COc1ccc(Br)c(C)c1 (configuration not stated),1.1,108.2,-0.38,-5.2,1.05,-11.3
COc1cccc(NC(=S)N(CCN(C)C)Cc2cccs2)c1,1.1,105.4,/,-8.0,5.78*,5.4
c1ccc(CCNc2nc(-c3cccnc3)cs2)cc1,0.8,133.2*,-1.24,16.6,1.8,25.8
COc1cc(/C=N/NC(N)=S)cc(Br)c1OCc1ccccc1F,1,128.6*,-1.96,-0.6,1.65,19.6
C=CCOc1ccc(/C=N/O)cc1Cl,1,103.2,-0.5,-0.6,1.23,-3.2
Cc1ccc(NC(=O)CN2C(=O)C3C4C=CC(C4)C3C2=O)cc1S(=O)(=O)N(C)C (configuration not stated),1.1,100.3,1.23,-8.1,1.09,-54.9
CCO[C@@H]1OC(C(=O)O)=C[C@H](c2ccc(Br)cc2)[C@H]1CCCO,1,98.6,/,-4.5,1.16,20.1
SMILES,FLuc act counter,STAT1 act,sdo1 growth,FLuc inh counter,NF-kB expr up,APP 5'UTR act
Cc1nn(C(=O)c2cc3sccc3[nH]2)c(C)c1C,0.9,137.8*,-0.29,14.1,2.79,38.3
COc1ncccc1-c1nnn(-c2ccccc2)n1,0.5,148.9*,/,53.8*,4.75*,158.4*
CCN1CCCc2cc(CN(CCN3CCOCC3)C(=S)Nc3cccc(Cl)c3)ccc21,1.1,98.3,/,-7.2,8.13*,7.0
COc1ccc(-c2cc(=Nc3ccc(C)cc3)c3ccccc3o2)cc1,1,98.5,-2.48,-2.4,1.2,-4.6
CCOC(=O)N1N=C(c2ccc(OC)cc2)CC1(O)C(F)(F)F (configuration not stated),0.5,115.6,/,45.7,3.27,170.6*
COc1ccc(-c2nc(-c3ccc(Br)o3)no2)cc1,0.6,119.2,0.28,38.9,6.73*,105.5
Cc1ccc(O)c(-c2cc(-c3ccccc3F)[nH]n2)c1,0.9,109.0,-2.26,6.2,4.35*,39.8
CN(C)C(=O)CSc1cnc2ccccc2n1,1,103.0,/,-2.6,1.22,-10.0
Cc1ccnc(NC(=O)Nc2ccc3c(c2)OCO3)c1,0.4,146.0*,/,57.5*,4.87*,143.8*
Cc1cc(C(=O)Cn2nc(C(=O)O)c3ccccc3c2=O)c(C)n1-c1ccccc1,0.1,106.7,-1.83,91.8*,0.78,50.6
COC(=O)c1ccc(NC(=S)Nc2ccccc2)cc1,1,95.6,0.59,1.3,1.42,-3.4
CN(C)c1ccc(N=Cc2ccco2)cc1,1,150.4*,0.32,2.0,0.87,152.8*
CCc1nnc(NS(=O)(=O)c2ccc(N=Cc3c(C)[nH]n(-c4ccc(C)c(C)c4)c3=O)cc2)s1,0.3,110.9,-0.59,65.6*,1.17,-6.5
O=C1C(c2ccnc3ccccc23)=C(O)c2ccccc21,0.1,93.6,-1.69,90.5*,2.99,182.8*
O=C1/C(=C\c2cccs2)Sc2ccc3ccccc3c21,0.5,105.0,-1.04,54.4*,1.08,178.5*
Cc1cc(C(=O)CN2CCCC(C)C2)c(C)n1-c1ccc(F)cc1 (configuration not stated),1,142.7*,0.63,-1.8,0.91,17.7
N#Cc1cn(Cc2ccncc2)c(=O)[nH]c1=O,1.1,111.0,/,-5.7,1.33,8.4
CCn1ccc(C(=O)Nc2ccc(S(=O)(=O)Nc3ccccc3OC)cc2)n1,1,98.7,-1.37,0.6,0.81,-0.3
Clc1ccc(SCc2cn3ccsc3n2)cc1,0.8,134.4*,-0.67,19.7,2.29,72.0
O=C(Nc1ncccn1)c1ccc([N+](=O)[O-])cc1,1,108.0,/,0.0,1.11,2.8
Cc1cccc(-n2c(C)cc(C=C3C(=O)c4ccccc4C3=O)c2C)c1,0.6,100.9,-1.53,40.8,0.71,5.8
CC(C)(C)n1ncc2c(=O)n(CC(=O)NCCc3ccccc3)cnc21,1,93.8,0.82,-3.0,1.57,15.0
O=S(=O)(Nc1ccccc1N1CCCCC1)c1ccc(F)cc1F,1,93.2,/,-4.0,1.13,18.4
Cc1cc(NCCCN2CCOCC2)n2ncc(-c3ccccc3)c2n1,0.8,146.6*,0.12,15.2,4.42*,155.5*
